Source: ChEMBL document CHEMBL3351671, “Synthesis and anticancer activity of (E)-2-benzothiazole hydrazones” (Eur J Med Chem, 2014)

Legend:
[1] = Cytotoxicity against human HCT8 cells after 72 hrs by MTT assay; assay type: functional, cell-based; conditions: HCT-8, 72 h
Method in brief: (§1)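 Cells grown in DMEM with 10% fetal bovine serum, 2 mM glutamine, 100 U/mL penicillin and streptomycin at 37 °C under 5% CO₂. Compounds were dissolved in DMSO, diluted with water and incubated with cells for 72 h. Viability was read by MTT reduction to formazan. IC₅₀ with 95% confidence interval, triplicate experiments.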

[2] = Hemolytic toxicity in mouse erythrocytes assessed as induction of cell membrane disruption incubated for 30 mins by hemoglobin release based spectrophotometry; parameters: species or system Erythrocyte
Method in brief: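 Erythrocytes were exposed to compounds (DMSO stock, water-diluted) for 30 min at room temperature, then centrifuged. Hemoglobin released into the supernatant was read at 540 nm. DMSO served as negative control and 1% Triton X-100 as positive control.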

[3] = test system: MRC5; test: Cytotoxicity against human MRC5 cells after 72 hrs by MTT assay; assay type: cell-based; conditions: mrc5, 72 h
[4] = Cytotoxicity against human HL60 cells after 72 hrs by MTT assay; assay type: functional, cell-based; conditions: HL-60, 72 h; method in brief: as §1
[5] = test system: MDA-MB-435; test: Cytotoxicity against human MDA-MB-435 cells after 72 hrs by MTT assay; assay type: functional, cell-based; conditions: MDA-MB-435, 72 h
Method in brief: as §1, with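 “h. […]” for “h.”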

Oc1ccc(/C=N/Nc2nc3ccccc3s2)cc1O
IC50 [1]: > 17.5 µM
EC50 at 30 min [2]: > 200 µg/mL
Activity [3]: Non-toxic
IC50 [4]: 13.6 µM
IC50 [5]: > 17.5 µM

COc1cccc2c1C(=O)c1c(O)c3c(c(O)c1C2=O)C[C@@](O)(C(=O)CO)C[C@@H]3O[C@H]1C[C@H](N)[C@H](O)[C@H](C)O1 [DOXORUBICIN]
EC50 at 30 min [2]: > 200 µg/mL

C(=N\Nc1nc2ccccc2s1)/c1ccc2c(c1)OCO2
IC50 [1]: > 16.8 µM
EC50 at 30 min [2]: > 200 µg/mL
Activity [3]: Non-toxic
IC50 [4]: 5.51 µM
IC50 [5]: > 16.8 µM

Oc1ccc(/C=N/Nc2nc3ccccc3s2)cc1
IC50 [1]: > 18.6 µM
EC50 at 30 min [2]: > 200 µg/mL
Activity [3]: Non-toxic
IC50 [4]: 4.6 µM
IC50 [5]: > 18.6 µM

Oc1ccc(/C=N/Nc2nc3ccccc3s2)c(O)c1
IC50 [1]: 3.43 µM
EC50 at 30 min [2]: > 200 µg/mL
Activity [3]: Non-toxic
IC50 [4]: 1.89 µM
IC50 [5]: 14.4 µM

Fc1ccc(/C=N/Nc2nc3ccccc3s2)c(F)c1
IC50 [1]: > 17.3 µM
EC50 at 30 min [2]: > 200 µg/mL
IC50 [4]: > 17.3 µM
IC50 [5]: > 17.3 µM

CN(C)c1ccc(/C=N/Nc2nc3ccccc3s2)cc1
IC50 [1]: > 16.9 µM
EC50 at 30 min [2]: > 200 µg/mL
IC50 [4]: > 16.9 µM
IC50 [5]: > 16.9 µM

O=C(O)c1ccccc1/C=N/Nc1nc2ccccc2s1
IC50 [1]: > 16.8 µM
EC50 at 30 min [2]: > 200 µg/mL
IC50 [4]: > 16.8 µM
IC50 [5]: > 16.8 µM

Clc1ccc(/C=N/Nc2nc3ccccc3s2)cc1
IC50 [1]: > 17.4 µM
EC50 at 30 min [2]: > 200 µg/mL
IC50 [4]: > 17.4 µM
IC50 [5]: > 17.4 µM

C(=N\Nc1nc2ccccc2s1)/c1ccc(-c2ccccn2)cc1
IC50 [1]: > 15.1 µM
EC50 at 30 min [2]: > 200 µg/mL
Activity [3]: Non-toxic
IC50 [4]: 11.5 µM
IC50 [5]: > 15.1 µM

Clc1ccc(/C=N/Nc2nc3ccccc3s2)c(Cl)c1
IC50 [1]: > 15.5 µM
EC50 at 30 min [2]: > 200 µg/mL
IC50 [4]: > 15.5 µM
IC50 [5]: > 15.5 µM

Brc1ccc(/C=N/Nc2nc3ccccc3s2)cc1
IC50 [1]: > 15.1 µM
EC50 at 30 min [2]: > 200 µg/mL
IC50 [4]: > 15.1 µM
IC50 [5]: > 15.1 µM

COc1cc(/C=N/Nc2nc3ccccc3s2)ccc1O
IC50 [1]: > 16.7 µM
EC50 at 30 min [2]: > 200 µg/mL
IC50 [4]: > 16.7 µM
IC50 [5]: > 16.7 µM

Oc1ccc(O)c(/C=N/Nc2nc3ccccc3s2)c1
IC50 [1]: 11.2 µM
EC50 at 30 min [2]: > 200 µg/mL
Activity [3]: Non-toxic
IC50 [4]: 0.59 µM
IC50 [5]: 6.27 µM

Oc1cccc(/C=N/Nc2nc3ccccc3s2)c1O
IC50 [1]: 1.29 µM
EC50 at 30 min [2]: > 200 µg/mL
Activity [3]: Non-toxic
IC50 [4]: 0.35 µM
IC50 [5]: > 17.5 µM

Cc1ccc(/C=N/Nc2nc3ccccc3s2)c(C)c1
IC50 [1]: > 17.8 µM
EC50 at 30 min [2]: > 200 µg/mL
IC50 [4]: > 17.8 µM
IC50 [5]: > 17.8 µM

COc1ccc(/C=N/Nc2nc3ccccc3s2)c(OC)c1
IC50 [1]: > 16 µM
EC50 at 30 min [2]: > 200 µg/mL
IC50 [4]: > 16 µM
IC50 [5]: > 16 µM

O=[N+]([O-])c1ccc(O)c(/C=N/Nc2nc3ccccc3s2)c1
IC50 [1]: 13.5 µM
EC50 at 30 min [2]: > 200 µg/mL
Activity [3]: Non-toxic
IC50 [4]: 1.65 µM
IC50 [5]: 14 µM
